≈ marks a conversion by molar mass, not a printed value.
Columns and labels:
[1] = test system: Staphylococcus aureus; experiment: Antibacterial activity against Staphylococcus aureus ATCC 6538 after 24 hrs by micro dilution method; format: functional; conditions: ATCC 6538, 24 h
In short: (§1)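 Microdilution MIC in 96-well plates. Bacterial suspensions adjusted in sterile saline to 1.0 × 10^5 CFU/ml, giving 1.0 × 10^4 cfu per well in LB broth. Compounds tested at up to 1 mg/ml. Plates incubated 24 h. MIC taken as the lowest concentration with no visible growth under a binocular microscope. OD at 655 nm was also read against a blank and the positive control. Streptomycin and ampicillin were the positive controls.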

[2] = test system: Bacillus cereus; experiment: Antibacterial activity against Bacillus cereus clinical isolate after 24 hrs by micro dilution method; format: functional; in short: as §1
[3] = test system: Micrococcus flavus; experiment: Antibacterial activity against Micrococcus flavus ATCC 10240 after 24 hrs by micro dilution method; format: functional; conditions: ATCC 10240, 24 h; in short: as §1
[4] = test system: Listeria monocytogenes; experiment: Antibacterial activity against Listeria monocytogenes NCTC 7973 after 24 hrs by micro dilution method; format: functional; conditions: NCTC 7973, 24 h; in short: as §1
[5] = test system: Pseudomonas aeruginosa; experiment: Antibacterial activity against Pseudomonas aeruginosa ATCC 27853 after 24 hrs by micro dilution method; format: functional; conditions: ATCC 27853, 24 h; in short: as §1
[6] = test system: Enterobacter cloacae; experiment: Antibacterial activity against Enterobacter cloacae human isolate after 24 hrs by micro dilution method; format: functional; in short: as §1
[7] = test system: Salmonella typhimurium; experiment: Antibacterial activity against Salmonella Typhimurium ATCC 13311 after 24 hrs by micro dilution method; format: functional, Salmonella enterica subsp. enterica serovar Typhimurium; conditions: Salmonella enterica, ATCC 13311, 24 h; in short: as §1
[8] = test system: Escherichia coli; experiment: Antibacterial activity against Escherichia coli ATCC 35210 after 24 hrs by micro dilution method; format: functional; conditions: ATCC 35210, 24 h; in short: as §1
[9] = test system: Staphylococcus aureus; experiment: Antibacterial activity against Staphylococcus aureus ATCC 6538 treated for 24 hrs followed by sub-cultivated for 72 hrs by micro dilution method; format: functional
In short: (§2)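 2 µl from each well was serially subcultured into 100 µl fresh broth per well and incubated a further 72 h. MBC is the lowest concentration with no visible growth, taken as 99.5% killing of the original inoculum. Streptomycin and ampicillin were the positive controls.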

[10] = test system: Bacillus cereus; experiment: Antibacterial activity against Bacillus cereus clinical isolate treated for 24 hrs followed by sub-cultivated for 72 hrs by micro dilution method; format: functional; in short: as §2
[11] = test system: Micrococcus flavus; experiment: Antibacterial activity against Micrococcus flavus ATCC 10240 treated for 24 hrs followed by sub-cultivated for 72 hrs by micro dilution method; format: functional; in short: as §2
[12] = test system: Listeria monocytogenes; experiment: Antibacterial activity against Listeria monocytogenes NCTC 7973 treated for 24 hrs followed by sub-cultivated for 72 hrs by micro dilution method; format: functional; in short: as §2
[13] = test system: Pseudomonas aeruginosa; experiment: Antibacterial activity against Pseudomonas aeruginosa ATCC 27853 treated for 24 hrs followed by sub-cultivated for 72 hrs by micro dilution method; format: functional; in short: as §2
[14] = test system: Enterobacter cloacae; experiment: Antibacterial activity against Enterobacter cloacae human isolate treated for 24 hrs followed by sub-cultivated for 72 hrs by micro dilution method; format: functional; in short: as §2
[15] = test system: Salmonella typhimurium; experiment: Antibacterial activity against Salmonella Typhimurium ATCC 13311 treated for 24 hrs followed by sub-cultivated for 72 hrs by micro dilution method; format: functional, Salmonella enterica subsp. enterica serovar Typhimurium; conditions: Salmonella enterica; in short: as §2
[16] = test system: Escherichia coli; experiment: Antibacterial activity against Escherichia coli ATCC 35210 treated for 24 hrs followed by sub-cultivated for 72 hrs by micro dilution method; format: functional; in short: as §2
[17] = test system: Talaromyces funiculosus; experiment: Antifungal activity against Penicillium funiculosum ATCC 36839 after 72 hrs by serial dilution method; format: functional; conditions: ATCC 36839, 72 h
In short: (§3)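 Modified microdilution MIC. Spores were washed from malt agar cultures with sterile 0.85% saline containing 0.1% Tween 80 and adjusted to about 1.0 × 10^5 per 100 µl well in malt broth. Compounds were dissolved in DMSO (1 mg/ml). Plates incubated 72 h at 28 °C. MIC is the lowest concentration with no visible growth under a binocular microscope. Bifonazole and ketoconazole were the references.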

[18] = test system: Penicillium ochrochloron; experiment: Antifungal activity against Penicillium ochrochloron ATCC 9112 after 72 hrs by serial dilution method; format: functional; conditions: ATCC 9112, 72 h; in short: as §3
[19] = test system: Trichoderma viride; experiment: Antifungal activity against Trichoderma viride IAM 5061 after 72 hrs by serial dilution method; format: functional; conditions: IAM 5061, 72 h; in short: as §3
[20] = test system: Aspergillus fumigatus; experiment: Antifungal activity against Aspergillus fumigatus human isolate after 72 hrs by serial dilution method; format: functional; in short: as §3
[21] = test system: Aspergillus niger; experiment: Antifungal activity against Aspergillus niger ATCC 6275 after 72 hrs by serial dilution method; format: functional; conditions: ATCC 6275, 72 h; in short: as §3
[22] = test system: Aspergillus flavus; experiment: Antifungal activity against Aspergillus flavus ATCC 9643 after 72 hrs by serial dilution method; format: functional; conditions: ATCC 9643, 72 h; in short: as §3
[23] = test system: Aspergillus versicolor; experiment: Antifungal activity against Aspergillus versicolor ATCC 11730 after 72 hrs by serial dilution method; format: functional; conditions: ATCC 11730, 72 h; in short: as §3
[24] = test system: Fulvia fulva; experiment: Antifungal activity against Fulvia fulva after 72 hrs by serial dilution method; format: functional; in short: as §3
[25] = test system: Talaromyces funiculosus; experiment: Antifungal activity against Penicillium funiculosum ATCC 36839 treated for 72 hrs followed by sub-cultivated for 5 days by serial dilution method; format: functional
In short: (§4)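 MFC obtained after the 72 h, 28 °C malt-broth microdilution (spore inoculum about 1.0 × 10^5 per well, compounds from 1 mg/ml DMSO). 2 µl was serially subcultured into 100 µl broth per well and incubated a further 5 days at 28 °C. MFC is the lowest concentration with no visible growth, taken as 99.5% killing of the original inoculum.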

[26] = test system: Penicillium ochrochloron; experiment: Antifungal activity against Penicillium ochrochloron ATCC 9112 treated for 72 hrs followed by sub-cultivated for 5 days by serial dilution method; format: functional; in short: as §4
[27] = test system: Trichoderma viride; experiment: Antifungal activity against Trichoderma viride IAM 5061 treated for 72 hrs followed by sub-cultivated for 5 days by serial dilution method; format: functional; in short: as §4
[28] = test system: Aspergillus fumigatus; experiment: Antifungal activity against Aspergillus fumigatus human isolate treated for 72 hrs followed by sub-cultivated for 5 days by serial dilution method; format: functional; in short: as §4
[29] = test system: Aspergillus niger; experiment: Antifungal activity against Aspergillus niger ATCC 6275 treated for 72 hrs followed by sub-cultivated for 5 days by serial dilution method; format: functional; in short: as §4
[30] = test system: Aspergillus flavus; experiment: Antifungal activity against Aspergillus flavus ATCC 9643 treated for 72 hrs followed by sub-cultivated for 5 days by serial dilution method; format: functional; in short: as §4
[31] = test system: Aspergillus versicolor; experiment: Antifungal activity against Aspergillus versicolor ATCC 11730 treated for 72 hrs followed by sub-cultivated for 5 days by serial dilution method; format: functional; in short: as §4
[32] = test system: Fulvia fulva; experiment: Antifungal activity against Fulvia fulva treated for 72 hrs followed by sub-cultivated for 5 days by serial dilution method; format: functional; in short: as §4

SMILES | MIC [1] | MIC [2] | MIC [3] | MIC [4] | MIC [5] | MIC [6] | MIC [7] | MIC [8] | MBC [9] | MBC [10] | MBC [11] | MBC [12] | MBC [13] | MBC [14] | MBC [15] | MBC [16] | other results
CCCCn1c(Cc2cc(OC)c(OC)cc2S(=O)(=O)N(C)C)n[nH]c1=S | 240 µM (≈ 99.5 µg/mL) | 240 µM (≈ 99.5 µg/mL) | 240 µM (≈ 99.5 µg/mL) | 240 µM (≈ 99.5 µg/mL) | 480 µM (≈ 199 µg/mL) | 240 µM (≈ 99.5 µg/mL) | 240 µM (≈ 99.5 µg/mL) | 480 µM (≈ 199 µg/mL) | 480 µM (≈ 199 µg/mL) | 480 µM (≈ 199 µg/mL) | 480 µM (≈ 199 µg/mL) | 240 µM (≈ 99.5 µg/mL) | 480 µM (≈ 199 µg/mL) | 240 µM (≈ 99.5 µg/mL) | 240 µM (≈ 99.5 µg/mL) | 480 µM (≈ 199 µg/mL) | MIC [17]: 120 µM (≈ 49.7 µg/mL); MIC [18]: 120 µM (≈ 49.7 µg/mL); MIC [19]: 60 µM (≈ 24.9 µg/mL); MIC [20]: 120 µM (≈ 49.7 µg/mL); MIC [21]: 60 µM (≈ 24.9 µg/mL); MIC [22]: 60 µM (≈ 24.9 µg/mL); MIC [23]: 240 µM (≈ 99.5 µg/mL); MIC [24]: 120 µM (≈ 49.7 µg/mL); MFC [25]: 240 µM (≈ 99.5 µg/mL); MFC [26]: 480 µM (≈ 199 µg/mL); MFC [27]: 120 µM (≈ 49.7 µg/mL); MFC [28]: 240 µM (≈ 99.5 µg/mL); MFC [29]: 120 µM (≈ 49.7 µg/mL); MFC [30]: 240 µM (≈ 99.5 µg/mL); MFC [31]: 480 µM (≈ 199 µg/mL); MFC [32]: 240 µM (≈ 99.5 µg/mL)
CC1(C)S[C@@H]2[C@H](NC(=O)[C@H](N)c3ccccc3)C(=O)N2[C@H]1C(=O)O [AMPICILLIN] | 250 µM (≈ 87.4 µg/mL) | 250 µM (≈ 87.4 µg/mL) | 250 µM (≈ 87.4 µg/mL) | 370 µM (≈ 129 µg/mL) | 740 µM (≈ 259 µg/mL) | 370 µM (≈ 129 µg/mL) | 250 µM (≈ 87.4 µg/mL) | 370 µM (≈ 129 µg/mL) | 370 µM (≈ 129 µg/mL) | 370 µM (≈ 129 µg/mL) | 370 µM (≈ 129 µg/mL) | 490 µM (≈ 171 µg/mL) | 1240 µM (≈ 433 µg/mL) | 490 µM (≈ 171 µg/mL) | 490 µM (≈ 171 µg/mL) | 740 µM (≈ 259 µg/mL) | 

From ChEMBL document CHEMBL1944580, “Synthesis of novel sulfonamide-1,2,4-triazoles, 1,3,4-thiadiazoles and 1,3,4-oxadiazoles, as potential antibacterial and antifungal agents. Biological evaluation and conformational analysis studies” (2012)
